Laboratory results published in ChEMBL document CHEMBL1123250, “Chloroalanyl antibiotic peptides: antagonism of their antimicrobial effects by L-alanine and L-alanyl peptides in gram-negative bacteria” (1986).
In brackets after ≈: the same amount, converted by molar mass. Several values for one entry are separate records, joined by “and”; a condition that tells them apart may be missing. Identical values can stand only once.

Experiments:
[1] = target: Alanine racemase, biosynthetic (Escherichia coli K-12) (UniProt P0A6B4); assay: (§1) Compound was tested for enzyme activity at a concentration of 100 ug/mL against alanine racemase; per mg of protein
Sequence of Alanine racemase, biosynthetic (Escherichia coli K-12) (P0A6B4 whole entry): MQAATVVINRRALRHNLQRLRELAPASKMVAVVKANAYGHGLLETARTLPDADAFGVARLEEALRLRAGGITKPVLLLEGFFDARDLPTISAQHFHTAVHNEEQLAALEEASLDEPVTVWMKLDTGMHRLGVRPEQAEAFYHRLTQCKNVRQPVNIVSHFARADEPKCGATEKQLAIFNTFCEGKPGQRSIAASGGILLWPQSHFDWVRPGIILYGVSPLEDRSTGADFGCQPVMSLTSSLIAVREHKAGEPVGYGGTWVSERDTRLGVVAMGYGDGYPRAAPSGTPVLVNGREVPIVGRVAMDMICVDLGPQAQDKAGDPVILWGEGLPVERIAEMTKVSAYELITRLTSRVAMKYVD
Procedure, shortened: (§2)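 E. coli JSR-0 was grown at 37 °C in Davis-Mingioli medium with Met and Pro (50 µg/mL each) and Leu, Ile and Val (100 µg/mL each), plus 5% sucrose or 500 µg/mL L-Ala. Agent was added at about 100 Klett units, with 30 min more shaking. Cells were washed in phosphate/EDTA/PLP buffer pH 8.0 and sonicated. D→L racemase was coupled to L-alanine dehydrogenase (10 mM D-Ala, 5 mM NAD+, CHES pH 9.0, 37 °C), reading NADH at 340 nm.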

[2] = target: Alanine racemase, biosynthetic (Escherichia coli K-12) (UniProt P0A6B4); assay: as §1; procedure, shortened: as §2; remark: listed apart in the source
Escherichia coli [3] = assay: Compound was tested for antibacterial activity at a concentration of 50 ug/mL against Escherichia coli ATCC; assay type: functional
Procedure, shortened: (§3)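 Agar dilution in defined peptide susceptibility agar with L-Ala or L-Ala-L-Ala added at 25, 50, 100 or 500 µg/mL, and peptide in serial 2-fold dilutions. Inocula were grown overnight in the liquid susceptibility medium and diluted to about 1 x 10^7 cfu/mL, then replicator-spotted. Plates were incubated overnight at 37 °C. MIC was the lowest concentration allowing fewer than 10 colonies at 16-18 h.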

Escherichia coli [4] = assay: Compound was tested for antibacterial activity at a concentration of 50 ug/mL against Escherichia coli JSR-O; assay type: functional; procedure, shortened: as §3
Escherichia coli [5] = assay: Compound was tested for antibacterial activity at a concentration of 500 ug/mL against Escherichia coli ATCC; assay type: functional; procedure, shortened: as §3
Escherichia coli [6] = assay: Compound was tested for antibacterial activity at a concentration of 500 ug/mL against Escherichia coli JSR-O; assay type: functional; procedure, shortened: as §3
Escherichia coli [7] = assay: Compound was tested for antibacterial activity against Escherichia coli; assay type: functional
Procedure, shortened: (§4)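 Agar dilution MIC on defined peptide susceptibility agar. Inoculum made by growing overnight in liquid peptide susceptibility medium, then diluting to about 1 × 10^7 cfu/mL. Applied by Steers replicator to plates carrying serial 2-fold peptide dilutions. Incubated overnight at 37 °C. MIC = lowest concentration allowing growth of fewer than 10 colonies after 16-18 h.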

Escherichia coli [8] = assay: Compound was tested for antibacterial activity against Escherichia coli JSR-O at a concentration of 25 ug/mL; assay type: functional; procedure, shortened: as §3
Escherichia coli [9] = assay: Compound was tested for antibacterial activity at a concentration of 100 ug/mL against Escherichia coli JSR-O; assay type: functional; procedure, shortened: as §3
Escherichia coli [10] = assay: (§5) Compound was tested for antibacterial activity at a concentration of 25 ug/mL against Escherichia coli ATCC; assay type: functional; procedure, shortened: as §3
Escherichia coli [11] = assay: (§6) Compound was tested for antibacterial activity at a concentration of 25 ug/mL against Escherichia coli JSR-O; assay type: functional; procedure, shortened: as §3
Escherichia coli [12] = assay: as §6; assay type: functional; procedure, shortened: as §3; remark: listed apart in the source
Klebsiella aerogenes [13] = assay: Compound was tested for antibacterial activity against Enterobacter aerogenes at a concentration of 25 ug/mL; assay type: functional; procedure, shortened: as §3
Klebsiella aerogenes [14] = assay: (§7) Compound was tested for antibacterial activity at a concentration of 25 ug/mL against Enterobacter aerogenes; assay type: functional; procedure, shortened: as §3
Klebsiella aerogenes [15] = assay: as §7; assay type: functional; procedure, shortened: as §3; remark: listed apart in the source
Klebsiella aerogenes [16] = assay: Compound was tested for antibacterial activity at a concentration of 50 ug/mL against Enterobacter aerogenes; assay type: functional; procedure, shortened: as §3
Enterobacter cloacae [17] = assay: Compound was tested for antibacterial activity at a concentration of 25 ug/mL against Enterobacter cloacae; assay type: functional; procedure, shortened: as §3
Enterobacter cloacae [18] = assay: Compound was tested for antibacterial activity at a concentration of 50 ug/mL against Enterobacter cloacae; assay type: functional; procedure, shortened: as §3
Enterobacter cloacae [19] = assay: Compound was tested for antibacterial activity at a concentration of 500 ug/mL against Enterobacter cloacae; assay type: functional; procedure, shortened: as §3
Shigella flexneri [20] = assay: Compound was tested for antibacterial activity against Shigella flexneri; assay type: functional; procedure, shortened: as §4
Shigella flexneri [21] = assay: Compound was tested for antibacterial activity against Shigella flexneri at a concentration of 25 ug/mL; assay type: functional; procedure, shortened: as §3
Shigella flexneri [22] = assay: (§8) Compound was tested for antibacterial activity at a concentration of 25 ug/mL against Shigella flexneri; assay type: functional; procedure, shortened: as §3
Shigella flexneri [23] = assay: as §8; assay type: functional; procedure, shortened: as §3; remark: listed apart in the source
Shigella flexneri [24] = assay: Compound was tested for antibacterial activity at a concentration of 50 ug/mL against Shigella flexneri; assay type: functional; procedure, shortened: as §3
Shigella flexneri [25] = assay: Compound was tested for antibacterial activity at a concentration of 500 ug/mL against Shigella flexneri; assay type: functional; procedure, shortened: as §3
Staphylococcus aureus [26] = assay: (§9) Compound was tested for antibacterial activity at a concentration of 25 ug/mL against Staphylococcus aureus; assay type: functional; procedure, shortened: as §3
Staphylococcus aureus [27] = assay: as §9; assay type: functional; procedure, shortened: as §3; remark: listed apart in the source
Staphylococcus aureus [28] = assay: Compound was tested for antibacterial activity at a concentration of 50 ug/mL against Staphylococcus aureus; assay type: functional; procedure, shortened: as §3
Enterococcus faecalis [29] = assay: Compound was tested for antibacterial activity at a concentration of 100 ug/mL against Streptococcus faecalis; assay type: functional; procedure, shortened: as §3
Enterococcus faecalis [30] = assay: (§10) Compound was tested for antibacterial activity at a concentration of 25 ug/mL against Streptococcus faecalis; assay type: functional; procedure, shortened: as §3
Enterococcus faecalis [31] = assay: as §10; assay type: functional; procedure, shortened: as §3; remark: listed apart in the source
Enterococcus faecalis [32] = assay: Compound was tested for antibacterial activity at a concentration of 50 ug/mL against Streptococcus faecalis; assay type: functional; procedure, shortened: as §3
Streptococcus agalactiae = assay: Compound was tested for antibacterial activity against Streptococcus agalactiae; assay type: functional
Procedure, shortened: (§11)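 Inoculum made from colonies grown overnight on chocolate or blood agar, resuspended in liquid medium to 10' cfu/mL. Applied by Steers replicator to serial 2-fold peptide dilutions. Incubated overnight at 37 °C under 7% CO2. MIC = lowest concentration giving fewer than 10 colonies at 16-18 h.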

[33] = test system: Staphylococcus epidermidis; assay: Compound was tested for antibacterial activity at a concentration of 50 ug/mL against Staphylococcus epidermidis; assay type: functional; procedure, shortened: as §3
Streptococcus pyogenes = assay: Compound was tested for antibacterial activity against Streptococcus pyogenes; assay type: functional; procedure, shortened: as §11
[34] = test system: Staphylococcus epidermidis; assay: (§12) Compound was tested for antibacterial activity at a concentration of 25 ug/mL against Staphylococcus epidermidis; assay type: functional; procedure, shortened: as §3
[35] = test system: Staphylococcus epidermidis; assay: as §12; assay type: functional; procedure, shortened: as §3; remark: listed apart in the source
Enterococcus faecalis [36] = assay: Compound was tested for antibacterial activity against Streptococcus faecalis at a concentration of 25 ug/mL; assay type: functional; procedure, shortened: as §3
Escherichia coli [37] = assay: Compound was tested for enzyme activity at a concentration of 100 ug/mL against transaminase B; per mg of protein
Procedure, shortened: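 E. coli JSR-0 was grown at 37 °C in supplemented Davis-Mingioli medium (Met and Pro; Leu, Ile and Val), with sucrose or L-Ala in some cultures. Agent was added at about 100 Klett units and cells harvested after 30 min. The sonicated homogenate was run with Tris pH 7.8, pyridoxal phosphate and α-ketoglutarate; L-valine started transamination at 37 °C. Timed aliquots were derivatised with 2,4-DNPH, and α-ketoisovalerate hydrazone was read at A430 against a standard curve.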

Enterococcus faecalis [38] = assay: Compound was tested for antibacterial activity at a concentration of 500 ug/mL against Streptococcus faecalis; assay type: functional; procedure, shortened: as §3
Staphylococcus aureus [39] = assay: (§13) Compound was tested for antibacterial activity against Staphylococcus aureus at a concentration of 25 ug/mL; assay type: functional; procedure, shortened: as §3
[40] = test system: Staphylococcus epidermidis; assay: as §13; assay type: functional; procedure, shortened: as §3
Escherichia coli [41] = assay: as §5; assay type: functional; procedure, shortened: as §3; remark: listed apart in the source
Klebsiella aerogenes [42] = assay: Compound was tested for antibacterial activity at a concentration of 500 ug/mL against Enterobacter aerogenes; assay type: functional; procedure, shortened: as §3

N[C@@H](CCl)C(=O)N[C@@H](CCl)C(=O)O
Activity [1]: 0.85 µM/min
Activity [2]: 0.19 µM/min
MIC (Escherichia coli [3]): > 100 µg/mL
MIC (Escherichia coli [4]): > 100 µg/mL
MIC (Escherichia coli [5]): > 100 µg/mL
MIC (Escherichia coli [6]): > 100 µg/mL
MIC (Escherichia coli [7]): 12.5 µg/mL (≈ 54.6 µM)
MIC (Escherichia coli [8]): 3.12 µg/mL (≈ 13.6 µM)
MIC (Escherichia coli [9]): >100 µg/mL
MIC (Escherichia coli [9]; Escherichia coli, read-out: MIC): 50 µg/mL (≈ 218 µM)
MIC (Escherichia coli [10]): > 100 µg/mL
MIC (Escherichia coli [11]): > 100 µg/mL
MIC (Escherichia coli [12]): 6.25 µg/mL (≈ 27.3 µM)
MIC (Klebsiella aerogenes [13]): 6.25 µg/mL (≈ 27.3 µM)
MIC (Klebsiella aerogenes [14]): > 100 µg/mL
MIC (Klebsiella aerogenes [15]): 12.5 µg/mL (≈ 54.6 µM)
MIC (Klebsiella aerogenes [16]): > 100 µg/mL
MIC (Enterobacter cloacae [17]): > 100 µg/mL
MIC (Enterobacter cloacae [18]): > 100 µg/mL
MIC (Enterobacter cloacae [19]): > 100 µg/mL
MIC (Shigella flexneri [20]): 3.25 µg/mL (≈ 14.2 µM)
MIC (Shigella flexneri [21]): 1.56 µg/mL (≈ 6.81 µM)
MIC (Shigella flexneri [22]): > 100 µg/mL
MIC (Shigella flexneri [23]): 3.12 µg/mL (≈ 13.6 µM)
MIC (Shigella flexneri [24]): > 100 µg/mL
MIC (Shigella flexneri [25]): > 100 µg/mL
MIC (Staphylococcus aureus [26]): 0.39 µg/mL (≈ 1.7 µM)
MIC (Staphylococcus aureus [27]): 0.05 µg/mL (≈ 0.218 µM)
MIC (Staphylococcus aureus [28]): 6.25 µg/mL (≈ 27.3 µM)
MIC (Enterococcus faecalis [29]): > 100 µg/mL
MIC (Enterococcus faecalis [30]): > 100 µg/mL
MIC (Enterococcus faecalis [31]): > 100 µg/mL
MIC (Enterococcus faecalis [32]): > 100 µg/mL
MIC (Streptococcus agalactiae): 1.56 µg/mL (≈ 6.81 µM)
MIC [33]: 6.25 µg/mL (≈ 27.3 µM)
MIC (Streptococcus pyogenes): 3.12 µg/mL (≈ 13.6 µM)
MIC [34]: 0.39 µg/mL (≈ 1.7 µM)
MIC [35]: 0.05 µg/mL (≈ 0.218 µM)
MIC (Enterococcus faecalis [36]): > 100 µg/mL
Activity (Escherichia coli [37]): 0.13 µM/min and 0.11 µM/min
MIC (Enterococcus faecalis [38]): > 100 µg/mL
MIC (Staphylococcus aureus [39]): 0.05 µg/mL (≈ 0.218 µM)
MIC [40]: 0.05 µg/mL (≈ 0.218 µM)
MIC (Escherichia coli [41]): 3.12 µg/mL (≈ 13.6 µM)
MIC (Klebsiella aerogenes [42]): > 100 µg/mL
